Laboratory results taken from ChEMBL document CHEMBL3576829, “Design, synthesis and evaluation of scutellarein-O-alkylamines as multifunctional agents for the treatment of Alzheimer's disease” (Eur J Med Chem, 2015).

Columns and labels:
[1] = target: T1, Acetylcholinesterase (Rattus norvegicus, UniProt P37136); experiment: Inhibition of AChE in rat cortex using acetylthiocholine iodide as substrate after 15 mins by Ellman's method
T1 sequence (P37136 whole entry): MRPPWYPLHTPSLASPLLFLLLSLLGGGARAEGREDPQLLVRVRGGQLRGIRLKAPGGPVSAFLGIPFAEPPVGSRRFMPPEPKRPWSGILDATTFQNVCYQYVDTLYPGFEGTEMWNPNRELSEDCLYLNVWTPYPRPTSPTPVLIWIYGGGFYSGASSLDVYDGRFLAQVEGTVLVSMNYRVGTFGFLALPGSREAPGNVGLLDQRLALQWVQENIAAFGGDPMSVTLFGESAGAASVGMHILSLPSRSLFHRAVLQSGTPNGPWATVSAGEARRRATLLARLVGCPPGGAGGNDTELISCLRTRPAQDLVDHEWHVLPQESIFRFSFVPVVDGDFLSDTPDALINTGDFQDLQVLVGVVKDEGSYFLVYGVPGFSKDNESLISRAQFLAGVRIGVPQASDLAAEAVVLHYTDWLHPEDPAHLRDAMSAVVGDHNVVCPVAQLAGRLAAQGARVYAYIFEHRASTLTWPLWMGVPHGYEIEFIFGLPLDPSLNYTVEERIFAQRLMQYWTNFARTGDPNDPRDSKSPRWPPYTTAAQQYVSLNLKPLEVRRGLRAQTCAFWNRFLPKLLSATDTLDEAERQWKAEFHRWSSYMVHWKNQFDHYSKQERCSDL

[2] = Inhibition of BuChE in rat serum using butyrylthiocholine iodide as substrate after 15 mins by Ellman's method; conditions: 0.25 h
Method in brief: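 Rat serum (25%, 10 µL) in 100 µL with 1 mmol/L butyrylthiocholine iodide stock, pH 7.4 phosphate buffer and graded inhibitor levels, 37°C for 15 min; DTNB (0.2%) then added and absorbance read at 405 nm.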

[3] = target: Acetylcholinesterase (Electrophorus electricus, UniProt O42275); experiment: Inhibition of electric eel AChE using acetylthiocholine iodide as substrate after 15 mins by Ellman's method
[4] = species on record: Rattus norvegicus; experiment: Selectivity index, ratio of IC50 for rat serum BuChE to IC50 for rat cortex AChE

Chain of Acetylcholinesterase (Electrophorus electricus, UniProt O42275) (O42275 whole entry): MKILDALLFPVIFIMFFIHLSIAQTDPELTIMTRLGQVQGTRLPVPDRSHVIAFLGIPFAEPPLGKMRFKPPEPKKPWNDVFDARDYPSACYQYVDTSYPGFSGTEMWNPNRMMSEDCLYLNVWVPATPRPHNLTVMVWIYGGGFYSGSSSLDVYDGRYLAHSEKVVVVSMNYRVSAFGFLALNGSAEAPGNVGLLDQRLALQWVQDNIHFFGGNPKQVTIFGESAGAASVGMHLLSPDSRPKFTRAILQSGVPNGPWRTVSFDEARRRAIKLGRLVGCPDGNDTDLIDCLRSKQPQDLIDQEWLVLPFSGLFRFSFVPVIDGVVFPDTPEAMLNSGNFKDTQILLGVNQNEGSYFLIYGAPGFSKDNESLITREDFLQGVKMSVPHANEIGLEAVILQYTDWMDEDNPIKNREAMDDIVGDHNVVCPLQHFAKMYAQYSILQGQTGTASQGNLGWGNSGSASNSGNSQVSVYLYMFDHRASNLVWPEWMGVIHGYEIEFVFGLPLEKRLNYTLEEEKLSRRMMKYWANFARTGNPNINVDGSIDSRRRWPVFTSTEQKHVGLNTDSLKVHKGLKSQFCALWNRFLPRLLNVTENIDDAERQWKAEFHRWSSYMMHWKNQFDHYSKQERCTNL

Row | SMILES | IC50 [1] | IC50 [2] | IC50 [3] | Ratio IC50 [4]
1 | O=c1cc(-c2ccc(O)cc2)oc2cc(O)c(O)c(O)c12 [SCUTELLAREIN] | > 500 µM | > 500 µM | – | –
2 | COc1ccccc1CN(C)CCOc1cccc(-c2cc(=O)c3c(OC)c(OC)c(OC)cc3o2)c1 | 3.22 µM | 31.4 µM | 2.49 µM | 9.8
3 | COc1cc2oc(-c3ccc(OCCCCN4CCN(Cc5ccccc5)CC4)cc3)cc(=O)c2c(OC)c1OC | 2.56 µM | 131 µM | 8.53 µM | 51.1
4 | COc1cc2oc(-c3cccc(OCCCN(C)Cc4ccccc4)c3)cc(=O)c2c(OC)c1OC | 5.17 µM | 117 µM | 25 µM | 22.7
5 | COc1ccccc1CN(C)CCCCOc1ccc(-c2cc(=O)c3c(O)c(OC)c(OC)cc3o2)cc1 | 3.43 µM | > 500 µM | 14.4 µM | > 146
6 | COc1cc2oc(-c3cccc(OCCCN4CCN(C)CC4)c3)cc(=O)c2c(OC)c1OC | 7.47 µM | > 500 µM | 35.2 µM | > 66.9
7 | COc1ccccc1CN(C)CCCCOc1cccc(-c2cc(=O)c3c(OC)c(OC)c(OC)cc3o2)c1 | 2.61 µM | 85 µM | 12.2 µM | 32.6
8 | CCN(CCCOc1cccc(-c2cc(=O)c3c(OC)c(OC)c(OC)cc3o2)c1)Cc1ccccc1OC | 0.33 µM | 77.2 µM | 1.78 µM | 234
9 | COc1ccccc1CN(C)CCCOc1ccc(-c2cc(=O)c3c(O)c(OC)c(OC)cc3o2)cc1 | 5 µM | > 500 µM | 31.1 µM | > 100
10 | COc1ccccc1CN(C)CCCOc1cccc(-c2cc(=O)c3c(O)c(OC)c(OC)cc3o2)c1 | 8.1 µM | 354 µM | 28.6 µM | 43.7
11 | CCN(CCCCOc1cccc(-c2cc(=O)c3c(O)c(OC)c(OC)cc3o2)c1)Cc1ccccc1OC | 2.4 µM | > 500 µM | 7.97 µM | > 208
12 | CCN(CCCOc1cccc(-c2cc(=O)c3c(O)c(OC)c(OC)cc3o2)c1)Cc1ccccc1OC | 1.58 µM | 240 µM | 4.5 µM | 152
13 | COc1cc2oc(-c3cccc(OCCCCN4CCN(Cc5ccccc5)CC4)c3)cc(=O)c2c(OC)c1OC | 4.03 µM | 109 µM | 25.3 µM | 27
14 | COc1cc2oc(-c3cccc(OCCN(C)Cc4ccccc4)c3)cc(=O)c2c(OC)c1OC | 9.2 µM | 87.9 µM | 35.7 µM | 9.6
15 | COc1cc2oc(-c3ccc(OCCCCCCN(C)Cc4ccccc4)cc3)cc(=O)c2c(OC)c1OC | 0.99 µM | 84.6 µM | 5.4 µM | 85.5
16 | COc1cc2oc(-c3cccc(OCCCCN(C)Cc4ccccc4)c3)cc(=O)c2c(OC)c1OC | 4.53 µM | 90.7 µM | 18.4 µM | 20
17 | CCN(CCCCCCOc1cccc(-c2cc(=O)c3c(OC)c(OC)c(OC)cc3o2)c1)Cc1ccccc1 | 2.03 µM | 52.1 µM | 12.2 µM | 25.7
18 | COc1ccccc1CN(C)CCCOc1cccc(-c2cc(=O)c3c(OC)c(OC)c(OC)cc3o2)c1 | 0.38 µM | 75.4 µM | 1.59 µM | 198
19 | COc1ccccc1CN(C)CCCCCCOc1ccc(-c2cc(=O)c3c(O)c(OC)c(OC)cc3o2)cc1 | 5.07 µM | > 500 µM | 22.6 µM | > 98.6
20 | CCN(CCCCCCOc1cccc(-c2cc(=O)c3c(O)c(OC)c(OC)cc3o2)c1)Cc1ccccc1OC | 1.27 µM | 484 µM | 0.77 µM | 381
21 | COc1ccccc1CN(C)CCCCCCOc1cccc(-c2cc(=O)c3c(OC)c(OC)c(OC)cc3o2)c1 | 0.96 µM | 60.7 µM | 4.5 µM | 63.2
